A selection: hits, their analogues and other compounds. The true share with any hit is near 2.3%.
DENV2 CPE rescue: DENV2-induced cell death inhibition. DENV2-infected cells, cytopathic effect rescue, plate reader. 1.7% of 350,000 active. CPE inhibition, % at 9.99 µM; in the data active = CPE inhibition above about 20%, passing the limit was not always enough; tested in BHK-21 cells
CFTR F508del cor: correctors of CFTR F508del function in bronchial epithelial cells; 0.36% of 350,000 active; activity (quench increase), % at 7.58 µM; AID 720511; CFBE cells, YFP halide quenching; stimulated with forskolin plus potentiator P3; % fluorescence drop versus neutral controls;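 active = mean added fluorescence quench of at least 8% versus neutral control, with both replicates also reaching 8%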;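 note: cells transiently co-express mutant CFTR-F508del with the halide-sensitive YFP; corrector assay measuring rescue of mutant channel to the surface after 24 h compound exposure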
Cneo AK release: Cryptococcus neoformans lysis via adenylate kinase release; lysis activity, % at 15 µM; C. neoformans lysis, adenylate kinase release luminescence, 4 h; normalised: neutral wells 0, clomiphene wells 100; 0.2% of 360,000 active;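 active = mean lysis activity across replicates of at least 80%, whatever share of replicates individually reach that level; inactive = mean lysis activity below 80%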
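Signal: Adenylate kinase release luminescence | Assay system: Log-phase Cryptococcus neoformans yeast cells | Input: Cells at 5 × 10^6 per mL | Buffer or medium: Fresh YPD growth medium | Compound: Single dose | Schedule: Static 4 h at 37 °C with compound, 1 h detection | Controls: Clomiphene | Read-out: Luminescence rise reflecting yeast cell lysis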
Statin myotox sup: protects C2C12 myotubes from simvastatin toxicity. ATP luminescence, 48 h; scaled: DMSO 0, geranylgeraniol control 100. rescue of ATP level, % at 7.49 µM. 0.78% of 330,000 active. AID 602340;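 active = mean ATP rescue above about 67%, or every replicate alone reaching that limit, limit read from the data, passing the limit was not always enough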;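 note: myotubes were challenged with 10 µM simvastatin during compound exposure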
PDI turbidity: blocks human protein disulfide isomerase activity. PDI insulin aggregation turbidity, A650, 90 min. inhibition, % at 10 µM. 0.052% of 350,000 active;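 active = mean inhibition across replicates of 30% or more, whatever share of single replicates reach that level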
Target sequence (P07237 whole entry, looked up): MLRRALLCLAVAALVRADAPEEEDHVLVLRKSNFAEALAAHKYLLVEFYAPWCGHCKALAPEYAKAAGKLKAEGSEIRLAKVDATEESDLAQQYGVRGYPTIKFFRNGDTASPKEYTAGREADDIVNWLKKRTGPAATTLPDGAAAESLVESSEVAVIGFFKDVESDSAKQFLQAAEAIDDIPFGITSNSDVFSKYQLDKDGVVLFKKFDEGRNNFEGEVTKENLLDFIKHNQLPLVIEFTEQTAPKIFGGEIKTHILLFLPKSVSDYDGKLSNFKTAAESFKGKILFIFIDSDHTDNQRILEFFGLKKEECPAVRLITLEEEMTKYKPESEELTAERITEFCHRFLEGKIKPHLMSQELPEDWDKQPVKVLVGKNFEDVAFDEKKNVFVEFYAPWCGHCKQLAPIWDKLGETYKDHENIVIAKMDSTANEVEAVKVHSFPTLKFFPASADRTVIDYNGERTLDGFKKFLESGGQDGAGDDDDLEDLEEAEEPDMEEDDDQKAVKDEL
ERp5 block: inhibitors of human ERp5. ERp5 insulin aggregation, absorbance 650 nm, 90 min. inhibition, % at 9.99 µM. 0.05% of 350,000 active. Q15084;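 active = mean replicate inhibition above about 25%, with every replicate also reaching it, limit read from the data, passing the limit was not always enough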
Each line names hits and unclear results; the compound was inactive in the other large screens.

COCC#Cc1ccc2c(c1)O[C@@H](CN(C)S(=O)(=O)c1cccc(OC)c1)[C@@H](C)CN([C@@H](C)CO)S2(=O)=O	none (no result: CFTR F508del cor, PDI turbidity)
Cc1ccc(S(=O)(=O)N(C)C[C@@H]2OCCCC[C@@H](C)Oc3ccc(NS(=O)(=O)c4ccc(Cl)cc4)cc3C(=O)N([C@@H](C)CO)C[C@@H]2C)cc1	CFTR F508del cor 8.6 (no result: PDI turbidity)
C[C@H](CO)N1C[C@H](C)[C@H](CN(C)C(=O)C2CCC2)Oc2ncc(Br)cc2C1=O	none (no result: DENV2 CPE rescue, Cneo AK release, PDI turbidity, ERp5 block)
COc1ccc2c(c1)N(C)C(=O)CC(c1ccccc1)=N2	Statin myotox sup 108 (no result: DENV2 CPE rescue, CFTR F508del cor, ERp5 block)
CCCNC(=O)C[C@@H]1CC[C@H]2[C@@H](COC[C@H](O)CN2C(=O)c2ccccn2)O1	none (no result: PDI turbidity)
CCCNC(=O)N1C[C@H](C)[C@H](OC)CN(C)C(=O)c2cc(NS(=O)(=O)CC(F)(F)F)ccc2OC[C@@H]1C	none (no result: PDI turbidity)
CN(C)CC(=O)Nc1ccc2c(c1)[C@@H]1C[C@H](CC(=O)NCC3CC3)O[C@H](CO)[C@@H]1O2	DENV2 CPE rescue inconclusive (no result: PDI turbidity)
CCCCN1C(=O)NC(NC(C)=O)(C(F)(F)F)C1=O (stereo not drawn)	Statin myotox sup 105 (no result: DENV2 CPE rescue, CFTR F508del cor, ERp5 block)
Cc1nnc(N(C)C(=O)c2cccnc2)s1	Statin myotox sup 87 (no result: DENV2 CPE rescue, CFTR F508del cor, ERp5 block)
C[C@@H](NC(=O)C[C@H]1C=C[C@H](NC(=O)C2CCOCC2)[C@@H](CO)O1)c1ccccc1	none (no result: PDI turbidity)
CC1CCN(c2ccc3c(c2)S(=O)(=O)c2cccc(C(=O)NC4CCCCC4)c2C3=O)CC1	DENV2 CPE rescue 34
CCCC#Cc1ccc([C@@H]2[C@@H](CO)N(C(=O)C3CC3)[C@H]2C#N)cc1	DENV2 CPE rescue 63 (no result: PDI turbidity)
CN(C)CC(=O)Nc1ccc2c(c1)[C@H]1C[C@@H](CC(=O)NCC3CC3)O[C@@H](CO)[C@H]1O2	none (no result: PDI turbidity)
CC=Cc1ccc2n(c1=O)C[C@@H]1[C@@H](CO)[C@H](C(=O)NCC(F)(F)F)[C@H]2N1C(=O)C1CC1 (mixture of isomers)	DENV2 CPE rescue inconclusive (no result: PDI turbidity)
CCCCn1cnc2c(c(CC#N)nn2-c2ccccc2)c1=N	CFTR F508del cor 9.4 (no result: Cneo AK release)
O=C(C[C@@H]1CC[C@@H](NC(=O)CC2CC2)[C@@H](CO)O1)NCC(F)(F)F	DENV2 CPE rescue 62 (no result: PDI turbidity)
Cc1ccc(S(=O)(=O)N2C[C@@H]3[C@H]4CC[C@H](C4)[C@@H]3[C@@H](C)[C@@H]2c2ccn([Si](C(C)C)(C(C)C)C(C)C)c2)cc1	DENV2 CPE rescue 25
Cc1ncc([N+](=O)[O-])n1CC(=O)Nc1ccc(F)c(F)c1	DENV2 CPE rescue 35.2
COCC(=O)N1CC2(CCN(Cc3cncnc3)CC2)c2c(n(C)c3cc(OC)ccc23)[C@H]1CO	DENV2 CPE rescue 50 (no result: Cneo AK release, Statin myotox sup, PDI turbidity, ERp5 block)
O=S(=O)(N[C@@H]1CC[C@@H](CCn2cc(C3(O)CCCC3)nn2)O[C@@H]1CO)c1ccc(F)cc1	none (no result: PDI turbidity)
COc1ccc(-c2nc(CC(=O)O)cs2)cc1	Statin myotox sup 105 (no result: DENV2 CPE rescue, CFTR F508del cor, ERp5 block)
COc1ccc(C(N)c2csc(Nc3cc(Oc4ccccc4)ncn3)n2)cc1 (stereo not drawn)	DENV2 CPE rescue 53
OC[C@@H]1[C@H](c2ccc(-c3cccc(F)c3)cc2)[C@@H]2CN(CCC(F)(F)F)CCCCN12	DENV2 CPE rescue 41 (no result: PDI turbidity)
C[C@H](CO)N1C[C@H](C)[C@@H](CN(C)C)Oc2c(NC(=O)C3CCOCC3)cccc2C1=O	DENV2 CPE rescue 40 (no result: PDI turbidity)
CO[C@H]1CN(C)C(=O)c2ccc(NC(=O)Nc3ccccc3)cc2OC[C@H](C)N(C(C)=O)C[C@H]1C	none (no result: CFTR F508del cor, PDI turbidity)
Cc1ccc(-c2csc(NC(=O)c3ccc([N+](=O)[O-])o3)n2)cc1	Statin myotox sup 91.5
CCCNC(=O)N1CC2(CN(C(=O)CCC)C2)c2c(n(C)c3cc(OC)ccc23)[C@@H]1CO	none (no result: Cneo AK release, Statin myotox sup, PDI turbidity, ERp5 block)
C[C@@H]1CN([C@@H](C)CO)C(=O)c2cc(-c3cccnc3)cnc2O[C@H]1CN(C)C	none (no result: DENV2 CPE rescue, PDI turbidity)
Cc1ccc(S(=O)(=O)N[C@@H]2CC[C@@H](CCn3cc(-c4cccc(F)c4)nn3)O[C@@H]2CO)cc1	none (no result: PDI turbidity)
CS(=O)(=O)N1C[C@H](O)COC[C@@H]2O[C@H](CC(=O)NCc3ccc(-c4ccccc4)cc3)CC[C@H]21	none (no result: PDI turbidity)
Cc1ccc(S(=O)(=O)Nc2cccc3c2O[C@H](CN(C)S(=O)(=O)c2ccc(C)cc2)[C@@H](C)CN([C@H](C)CO)C3=O)cc1	none (no result: PDI turbidity)
C[C@H]1CN([C@@H](C)CO)C(=O)Cc2cc(N(C)C)ccc2O[C@@H]1CN(C)Cc1ccc(C(F)(F)F)cc1	none (no result: DENV2 CPE rescue, Cneo AK release, PDI turbidity, ERp5 block)
Cc1ccc(S(=O)(=O)Nc2ccc3c(c2)CC(=O)N([C@H](C)CO)C[C@H](C)[C@@H](CN(C)Cc2ccc(Oc4ccccc4)cc2)O3)cc1	none (no result: PDI turbidity)
COc1cccc(NC(=O)CSc2nc(C)cs2)c1	Statin myotox sup 109 (no result: DENV2 CPE rescue, CFTR F508del cor, ERp5 block)
CON(C)C(=O)/C=C/CCCCNC(=O)OC(C)(C)C	DENV2 CPE rescue 37
Cc1cc2oc(=O)cc(-c3cc4ccccc4o3)c2cc1O	none
O=C(C[C@@H]1C[C@@H]2c3cc(NC(=O)CC4CC4)ccc3O[C@@H]2[C@H](CO)O1)NCc1cccc(F)c1	none (no result: PDI turbidity)
Cn1c(=O)c2ccccc2n(CC(=O)NC2CCCCC2)c1=O	none
COc1ccc(-c2nnc(N(C)C(=O)c3ccco3)s2)cc1OC	none
COc1ccc(Cc2n[nH]c(=S)n2-c2cc(C)ccc2C)cc1OC	DENV2 CPE rescue 96 (no result: PDI turbidity)
N#CC1(NC(=O)CSc2ccccn2)CCCCC1	DENV2 CPE rescue 111 (no result: Cneo AK release)
Cc1nc(-c2cccc(S(=O)(=O)N3CC(C)OC(C)C3)c2)cs1 (stereo not drawn)	Statin myotox sup 115 (no result: DENV2 CPE rescue, CFTR F508del cor, ERp5 block)
COc1ccc(NC(=O)Nc2ccc3c(c2)CC(=O)N([C@@H](C)CO)C[C@H](C)[C@@H](CN(C)S(C)(=O)=O)O3)cc1	none (no result: Cneo AK release, Statin myotox sup, PDI turbidity)
COc1ccc(C2=Nn3c(nnc3-c3ccccc3F)SC2)cc1OC1CCOC1 (stereo not drawn)	CFTR F508del cor 11.1
C[C@@H]1CN([C@@H](C)CO)C(=O)Cc2cc(NS(C)(=O)=O)ccc2O[C@H]1CN(C)Cc1ccc(Oc2ccccc2)cc1	DENV2 CPE rescue 30 (no result: PDI turbidity)
O=C(C[C@@H]1CC[C@@H]2[C@H](COC[C@@H](O)CN2C(=O)c2ccc3c(c2)OCO3)O1)NC1CCCC1	none (no result: PDI turbidity)
CN1[C@@H]2c3ccc(/C=C/c4ccccc4)c(=O)n3C[C@H]1[C@H](CO)[C@H]2C(=O)NC1Cc2ccccc2C1	none (no result: CFTR F508del cor, PDI turbidity)
CC(C)NC(=O)N(C)C[C@@H]1Oc2ccc(NS(=O)(=O)c3cn(C)cn3)cc2C(=O)N([C@@H](C)CO)C[C@H]1C	none (no result: Statin myotox sup, PDI turbidity)
COCCNC(=O)C[C@@H]1C[C@@H]2c3cc(NC(=O)C4CCOCC4)ccc3O[C@@H]2[C@H](CO)O1	none (no result: PDI turbidity)
COC(=O)C(Cc1csc2ccc(Cl)cc12)NC(=O)c1ccc(Cl)cc1 (stereo not drawn)	DENV2 CPE rescue 96.0 (no result: Cneo AK release)
CCOC(=O)Cc1csc(NC(=O)CC(C)(C)C)n1	Statin myotox sup 110 (no result: DENV2 CPE rescue, CFTR F508del cor, ERp5 block)
COc1ccc(-c2cnc3c(c2)C(=O)N([C@H](C)CO)C[C@@H](C)[C@H](CN(C)S(=O)(=O)c2ccc(OC)cc2)O3)cc1	none (no result: DENV2 CPE rescue, Cneo AK release, PDI turbidity, ERp5 block)
COc1ccc(N(C(=O)c2snc(C(N)=O)c2N)C(C(=O)NC2CCCCC2)c2ccc(C)o2)cc1 (stereo not drawn)	Statin myotox sup 75
COc1ccc([C@H]2C[C@@H](O)[C@H](n3cc(COC(=O)c4ccccc4)nn3)CN2Cc2cccs2)cc1	DENV2 CPE rescue 56
